In ChEMBL document CHEMBL1124678, “New anticancer agents: alterations of the carbamate group of ethyl (5-amino-1,2-dihydro-3-phenylpyrido[3,4-b]pyrazin-7-yl)car bamates” (J Med Chem, 1989):

Tests used:
[1] = tested on: L1210; assay: The compound was tested in vitro for growth of inhibitory activity against lymphoid leukemia L1210 cells; format: functional, cell-based, Mus musculus
In short: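 Cultured L1210 lymphoid leukemia cells exposed to agent for 48 h; proliferation measured against untreated control growth. IC50 is the nanomolar concentration holding growth to 50% of control; some values averaged from two determinations.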

[2] = tested on: L1210; assay: Mitotic index (fraction of cells in mitosis divided by total cells ) for cultured lymphoid leukemia L1210 cells; format: functional, Mus musculus
In short: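 Cultured L1210 lymphoid leukemia cells exposed to agent for 12 h; mitotic index scored as fraction of cells in mitosis over total cells. Value is the nanomolar concentration giving a mitotic index of 0.5 (MI0.5).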

[3] = tested on: P388; assay: Increase in the life span of mice implanted with lymphocytic leukemia P388 at the highest nontoxic dose of 0.5 mg/Kg given to the compound intraperitoneally; format: functional; details: Mus musculus, P388, ip
[4] = tested on: P388; assay: Increase in the life span of mice implanted with lymphocytic leukemia P388 at the highest nontoxic dose of 12 mg/Kg given to the compound intraperitoneally; format: functional; details: Mus musculus, P388, ip
[5] = tested on: P388; assay: Increase in the life span of mice implanted with lymphocytic leukemia P388 at the highest nontoxic dose of 1 mg/Kg given to the compound intraperitoneally; format: functional; details: Mus musculus, P388, ip
[6] = tested on: P388; assay: Increase in the life span of mice implanted with lymphocytic leukemia P388 at the highest nontoxic dose of 2 mg/Kg given to the compound intraperitoneally; format: functional; details: Mus musculus, P388, ip
[7] = tested on: P388; assay: Increase in the life span of mice implanted with lymphocytic leukemia P388 at the highest nontoxic dose of 25 mg/Kg given to the compound intraperitoneally; format: functional; details: Mus musculus, P388, ip
[8] = tested on: P388; assay: Increase in the life span of mice implanted with lymphocytic leukemia P388 at the highest nontoxic dose of 50 mg/Kg given to the compound intraperitoneally; format: functional; details: Mus musculus, P388, ip
[9] = tested on: P388; assay: Increase in the life span of mice implanted with lymphocytic leukemia P388 at the highest nontoxic dose of 200 mg/Kg given to the compound intraperitoneally; format: functional; details: Mus musculus, P388, ip
[10] = tested on: P388; assay: Increase in the life span of mice implanted with lymphocytic leukemia P388 at the highest nontoxic dose of 200 mg/Kg given to the compound intraperitoneally on day 1; format: functional; details: Mus musculus, P388, ip, 24 h
[11] = tested on: P388; assay: Increase in the life span of mice implanted with lymphocytic leukemia P388 at the highest nontoxic dose of 1.5 mg/kg given to the compound intraperitoneally; format: functional; details: Mus musculus, P388, ip, route intraperitoneal

Row | SMILES | MI0.5 [2] [nM] | IC50 ([1]; Mus musculus, L1210) [nM] | other results
1 | CCOC(=O)Nc1cc2c(c(N)n1)N=C(c1ccccc1)C(C)N2.O=S(=O)(O)CCO (stereo not given) | 0.74 | – | IC50 ([1]; l1210): 0.54 nM; ILS at 0.5 mg/kg [3]: 46%
2 | CCC(C)OC(=O)Nc1cc2c(c(N)n1)N=C(c1ccccc1)C(C)N2 (stereo not given) | – | 1.2 | ILS at 12 mg/kg [4]: 60%
3 | CCOC(=O)Nc1cc2c(c(N)n1)N=C(c1ccccc1)C(C)N2.Cl (stereo not given) | 1.5 | 0.51 | ILS at 1 mg/kg [5]: 75%
4 | CCOC(=O)Nc1cc2c(c(N)n1)N=C(c1ccccc1)CN2 | 2.8 | – | ILS at 2 mg/kg [6]: 51%
5 | CC1Nc2cc(NC(=O)OCc3ccccc3)nc(N)c2N=C1c1ccccc1 (stereo not given) | – | 63 | –
6 | CCOC(=O)Nc1cc2c(c(NC(C)=O)n1)N=C(c1ccccc1)CN2 | 23 | 8.6 | ILS at 25 mg/kg [7]: 49%
7 | Nc1nccc2c1N=C(c1ccccc1)CN2 | >10000 | 2800 | ILS at 50 mg/kg [8]: 0%
8 | CC1Nc2cc(N)nc(N)c2N=C1c1ccccc1 (stereo not given) | 850 | 500 | –
9 | CC(=O)Nc1cc2c(c(NC(C)=O)n1)N=C(c1ccccc1)C(C)N2C(C)=O (stereo not given) | – | > 100 | –
10 | CCOC(=O)Nc1nc(NC(=O)OCC)c2c(c1N)NC(C)C(c1ccccc1)=N2 (stereo not given) | – | > 300 | ILS at 200 mg/kg [9]: 0%
11 | CNC(=O)Nc1cc2c(c(N)n1)N=C(c1ccccc1)C(C)N2 (stereo not given) | – | 20 | ILS at 12 mg/kg [4]: 0%
12 | COC(=O)Nc1cc2c(c(N)n1)N=C(c1ccccc1)C(C)N2 (stereo not given) | 0.8 | 0.54 | ILS at 1 mg/kg [5]: 88%
13 | Nc1nc(NC(=O)OC2CCCCC2)cc2c1N=C(c1ccccc1)CN2 | 260 | 230 | ILS at 200 mg/kg [10]: 0%
14 | COc1cc2c(c(OC)c1OC)-c1ccc(OC)c(=O)cc1[C@@H](NC(C)=O)CC2 [COLCHICINE] | 21 | 6.4 | –
15 | CC[C@]1(O)C[C@H]2CN(CCc3c([nH]c4ccccc34)[C@@](C(=O)OC)(c3cc4c(cc3OC)N(C=O)[C@H]3[C@@](O)(C(=O)OC)[C@H](OC(C)=O)[C@]5(CC)C=CCN6CC[C@]43[C@@H]65)C2)C1 [VINCRISTINE] | 11 | 3.4 | ILS at 1.5 mg/kg [11]: 122%
